{"source": "ChEMBL document CHEMBL1275519", "about": "“In vivo pharmacodynamics of ceftobiprole against multiple bacterial pathogens in murine thigh and lung infection models” (Antimicrob Agents Chemother, 2008)", "key": {"[1]": {"system": "Streptococcus pneumoniae", "assay": "Antimicrobial activity against Streptococcus pneumoniae MNO-418 by broth dilution method", "type": "functional", "in_short": "(§1)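 Ceftobiprole MIC by broth microdilution per Clinical and Laboratory Standards Institute (formerly NCCLS) methods, using ceftobiprole standard powder.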"}, "[2]": {"system": "Enterobacter cloacae", "assay": "Antimicrobial activity against Enterobacter cloacae 4567 by broth dilution method", "type": "functional", "in_short": "(§2)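 Ceftobiprole MIC determined by CLSI (NCCLS) broth microdilution.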"}, "[3]": {"assay": "T>MIC in Staphylococcus aureus ATCC 29213 infected CD1 neutropenic mouse at 2-log kill dose of 15.4 mg/kg, sc administered every 6 hrs", "type": "functional", "details": "route subcutaneous"}, "[4]": {"assay": "Half life in CD1 neutropenic mouse with bacterial infection in thigh at 10 mg/kg, sc", "details": "in vivo"}, "[5]": {"assay": "Cmax in CD1 neutropenic mouse with bacterial infection in thigh at 10 mg/kg, sc", "details": "in vivo"}, "[6]": {"assay": "T>MIC in Enterobacter cloacae 2249 infected CD1 neutropenic mouse at 2-log kill dose of 155 mg/kg, sc administered every 3 hrs", "type": "functional", "details": "route subcutaneous"}, "[7]": {"assay": "T>MIC in methicillin-resistant Staphylococcus aureus 22115 infected CD1 neutropenic mouse at 2-log kill dose of 34.4 mg/kg, sc administered every 6 hrs", "type": "functional", "details": "route subcutaneous"}, "[8]": {"assay": "T>MIC in Enterobacter cloacae 2249 infected CD1 neutropenic mouse at static dose of 22.2 mg/kg, sc administered every 3 hrs", "type": "functional", "details": "route subcutaneous", "in_short": "(§3)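 Neutropenic mice (cyclophosphamide i.p. 150 and 100 mg/kg, 4 and 1 days pre-infection) given 0.1 ml thigh inoculum (1:10 dilution of 10^8 CFU/ml), then treated from 2 h post-infection for 24 h with s.c. ceftobiprole medocaril (0.010–160 mg/kg) at varied intervals. Thigh CFU plated from homogenates. Static dose came from a sigmoid Hill model, and T>MIC was estimated from mouse PK and MIC.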"}, "[9]": {"assay": "T>MIC in Klebsiella pneumoniae infected CD1 neutropenic mouse at static dose of 6.61 mg/kg, sc administered every 6 hrs", "type": "functional", "details": "route subcutaneous", "in_short": "as §3"}, "[10]": {"assay": "T>MIC in methicillin-resistant Staphylococcus aureus WIS-1 infected CD1 neutropenic mouse at static dose of 16.1 mg/kg, sc administered every 6 hrs", "type": "functional", "details": "route subcutaneous"}, "[11]": {"system": "Escherichia coli", "assay": "Antimicrobial activity against Escherichia coli ATCC 25922 by broth dilution method", "type": "functional", "in_short": "as §2"}, "[12]": {"system": "Klebsiella pneumoniae", "assay": "Antimicrobial activity against Klebsiella pneumoniae ATCC 43816 by broth dilution method", "type": "functional", "in_short": "as §2"}, "[13]": {"system": "Staphylococcus aureus", "assay": "Antimicrobial activity against Staphylococcus aureus ATCC Smith by broth dilution method", "type": "functional", "in_short": "as §1"}, "[14]": {"assay": "T>MIC in Streptococcus pneumoniae CDC 1329 infected CD1 neutropenic mouse at 2-log kill dose of 5.51 mg/kg, sc administered every 6 hrs", "type": "functional", "details": "route subcutaneous"}, "[15]": {"system": "Pseudomonas aeruginosa", "assay": "Antimicrobial activity against Pseudomonas aeruginosa ATCC 27853 by broth dilution method", "type": "functional", "in_short": "as §1"}, "[16]": {"system": "Enterobacter cloacae", "assay": "Antimicrobial activity against Enterobacter cloacae 2249 by broth dilution method", "type": "functional", "in_short": "as §2"}, "[17]": {"assay": "Cmax in CD1 neutropenic mouse with bacterial infection in thigh at 160 mg/kg, sc", "type": "ADME, organism-based", "set-up": "dose 160 mg/kg, route subcutaneous", "details": "in vivo", "in_short": "(§4)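 Neutropenic thigh-infected mice (cyclophosphamide i.p. 150 mg/kg day −4, 100 mg/kg day −1) given single s.c. ceftobiprole medocaril doses; two groups of three mice per dose bled retro-orbitally at 0.5–6 h, each animal 3–4 times. Total serum drug measured by agar diffusion bioassay with E. coli NIH-J (linear 0.25–256 μg/ml). Cmax, t1/2 and AUC from one-compartment model.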"}, "[18]": {"system": "Streptococcus pneumoniae", "assay": "Antimicrobial activity against Streptococcus pneumoniae CDC 145 by broth dilution method", "type": "functional", "in_short": "as §2"}, "[19]": {"assay": "T>MIC in Escherichia coli ATCC 25922 infected CD1 neutropenic mouse at static dose of 8.25 mg/kg, sc administered every 6 hrs", "type": "functional", "details": "route subcutaneous", "in_short": "as §3"}, "[20]": {"assay": "T>MIC in Staphylococcus aureus ATCC 22923 infected CD1 neutropenic mouse at static dose of 2.03 mg/kg, sc administered every 6 hrs", "type": "functional", "details": "route subcutaneous", "in_short": "as §3"}, "[21]": {"assay": "T>MIC in methicillin-resistant Staphylococcus aureus 12248 infected CD1 neutropenic mouse at 2-log kill dose of 50.5 mg/kg, sc administered every 6 hrs", "type": "functional", "details": "route subcutaneous"}, "[22]": {"assay": "T>MIC in Escherichia coli ATCC 25922 infected CD1 neutropenic mouse at 2-log kill dose of 42.4 mg/kg, sc administered every 6 hrs", "type": "functional", "details": "route subcutaneous"}, "[23]": {"assay": "T>MIC in Streptococcus pneumoniae CDC 1293 infected CD1 neutropenic mouse at static dose of 2.72 mg/kg, sc administered every 6 hrs", "type": "functional", "details": "route subcutaneous", "in_short": "as §3"}, "[24]": {"assay": "T>MIC in Streptococcus pneumoniae CDC 673 infected CD1 neutropenic mouse at 2-log kill dose of 29 mg/kg, sc administered every 6 hrs", "type": "functional", "details": "route subcutaneous"}, "[25]": {"assay": "T>MIC in Staphylococcus aureus ATCC 29213 infected CD1 neutropenic mouse at static dose of 3.78 mg/kg, sc administered every 6 hrs", "type": "functional", "details": "route subcutaneous", "in_short": "as §3"}, "[26]": {"assay": "Half life in CD1 neutropenic mouse with bacterial infection in thigh at 40 mg/kg, sc", "type": "ADME, organism-based", "set-up": "dose 40 mg/kg, route subcutaneous", "details": "in vivo", "in_short": "as §4"}, "[27]": {"assay": "T>MIC in Enterobacter cloacae 4567 infected CD1 neutropenic mouse at 2-log kill dose of 4.67 mg/kg, sc administered every 3 hrs", "type": "functional", "details": "route subcutaneous"}, "[28]": {"system": "Staphylococcus aureus", "assay": "Antimicrobial activity against methicillin-resistant Staphylococcus aureus WIS-1 by broth dilution method", "type": "functional", "in_short": "as §1"}, "[29]": {"assay": "AUC in CD1 neutropenic mouse with bacterial infection in thigh at 10 mg/kg, sc", "details": "plasma"}, "[30]": {"assay": "T>MIC in Staphylococcus aureus ATCC 33591 infected CD1 neutropenic mouse at 2-log kill dose of 15.3 mg/kg, sc administered every 6 hrs", "type": "functional", "details": "route subcutaneous"}, "[31]": {"system": "Staphylococcus aureus", "assay": "Antimicrobial activity against methicillin-resistant Staphylococcus aureus 22115 by broth dilution method", "type": "functional", "in_short": "as §1"}, "[32]": {"assay": "T>MIC in Streptococcus pneumoniae CDC-145 infected CD1 neutropenic mouse at 2-log kill dose of 3.27 mg/kg, sc administered every 6 hrs", "type": "functional", "details": "route subcutaneous"}, "[33]": {"assay": "T>MIC in Pseudomonas aeruginosa ATCC 27853 infected CD1 neutropenic mouse at static dose of 25.2 mg/kg, sc administered every 3 hrs", "type": "functional", "details": "route subcutaneous", "in_short": "as §3"}}, "data": [{"smiles": "Nc1nc(/C(=N/O)C(=O)N[C@@H]2C(=O)N3C(C(=O)O)=C(/C=C4\\CCN([C@@H]5CCNC5)C4=O)CS[C@H]23)ns1", "note": "[CEFTOBIPROLE]", "values": [{"measurement": "MIC", "setting": "[1]", "value": 0.015, "unit": "µg/mL"}, {"measurement": "MIC", "setting": "[2]", "value": 0.5, "unit": "µg/mL"}, {"measurement": "fT>MIC", "setting": "[3]", "value": 29.9, "unit": "%"}, {"measurement": "half-life", "setting": "[4]", "value": 19, "unit": "min"}, {"measurement": "Cmax", "setting": "[5]", "value": 10.8, "unit": "µg/mL"}, {"measurement": "fT>MIC", "setting": "[6]", "value": 100, "unit": "%"}, {"measurement": "fT>MIC", "setting": "[7]", "value": 29.6, "unit": "%"}, {"measurement": "fT>MIC", "setting": "[8]", "value": 44.6, "unit": "%"}, {"measurement": "fT>MIC", "setting": "[9]", "value": 41.2, "unit": "%"}, {"measurement": "fT>MIC", "setting": "[10]", "value": 25, "unit": "%"}, {"measurement": "MIC", "setting": "[11]", "value": 0.06, "unit": "µg/mL"}, {"measurement": "MIC", "setting": "[12]", "value": 0.06, "unit": "µg/mL"}, {"measurement": "MIC", "setting": "[13]", "value": 0.5, "unit": "µg/mL"}, {"measurement": "fT>MIC", "setting": "[14]", "value": 27, "unit": "%"}, {"measurement": "MIC", "setting": "[15]", "value": 2, "unit": "µg/mL"}, {"measurement": "MIC", "setting": "[16]", "value": 2, "unit": "µg/mL"}, {"measurement": "Cmax", "setting": "[17]", "value": 144, "unit": "µg/mL"}, {"measurement": "MIC", "setting": "[18]", "value": 0.25, "unit": "µg/mL"}, {"measurement": "fT>MIC", "setting": "[19]", "value": 41.9, "unit": "%"}, {"measurement": "fT>MIC", "setting": "[20]", "value": 14.1, "unit": "%"}, {"measurement": "fT>MIC", "setting": "[21]", "value": 31.6, "unit": "%"}, {"measurement": "fT>MIC", "setting": "[22]", "value": 57.8, "unit": "%"}, {"measurement": "fT>MIC", "setting": "[23]", "value": 16.3, "unit": "%"}, {"measurement": "fT>MIC", "setting": "[24]", "value": 29.7, "unit": "%"}, {"measurement": "fT>MIC", "setting": "[25]", "value": 18.9, "unit": "%"}, {"measurement": "half-life", "setting": "[26]", "value": 19.8, "unit": "min"}, {"measurement": "fT>MIC", "setting": "[27]", "value": 40.9, "unit": "%"}, {"measurement": "MIC", "setting": "[28]", "value": 1, "unit": "µg/mL"}, {"measurement": "AUC at 10 mg/kg", "setting": "[29]", "value": 5850, "unit": "ng·h/mL"}, {"measurement": "fT>MIC", "setting": "[30]", "value": 24.4, "unit": "%"}, {"measurement": "MIC", "setting": "[31]", "value": 1, "unit": "µg/mL"}, {"measurement": "fT>MIC", "setting": "[32]", "value": 23, "unit": "%"}, {"measurement": "fT>MIC", "setting": "[33]", "value": 46.7, "unit": "%"}]}]}
